pIC50: −log10 of the molar value.
Tests used:
Mus musculus [1] = assay: Percentage analgesic efficacy when compared to morphine at 10 ug intracerebroventricularly; assay type: functional
Outline: (§1)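 Male Swiss albino mice, hot-plate test, paw-licking latency; pretest 12–18 s required, cutoff 45 s. Icv injection of 5 μL under brief anaesthesia, in saline or H2O/DMSO 2:1, at maximal soluble dose. Latency read before and every 15 min after dosing. Efficacy = (peak latency − pretest) as % of the same value for morphine 10 μg/mouse icv; non-significant effects scored 0.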

Mus musculus [2] = assay: Percentage analgesic efficacy when compared to morphine at 50 ug intracerebroventricularly; assay type: functional; outline: as §1
Mus musculus [3] = assay: (§2) Analgesic activity was evaluated in mouse hotplate test; expressed as licking latency after 30 min of treatment at a dose of 10 ug intracerebroventricularly; assay type: functional
Outline: (§3)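 Male Swiss albino mice (23-30 g); icv injection of 5 μL (saline or H2O/DMSO 2:1) under brief anaesthesia. Paw-licking latency (s) on hot plate read before injection and every 15 min up to 60 min. Mice with pretest latency below 12 or over 18 s excluded; cutoff 45 s. Statistics against saline- or vehicle-treated controls.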

Mus musculus [4] = assay: Analgesic activity was evaluated in mouse hotplate test; expressed as licking latency after 30 min of treatment at a dose of 25 ug intracerebroventricularly; assay type: functional; outline: as §3
Mus musculus [5] = assay: Analgesic activity was evaluated in mouse hotplate test; expressed as licking latency after 15 min of treatment at a dose of 25 ug intracerebroventricularly; assay type: functional; outline: as §3
Mus musculus [6] = assay: (§4) Analgesic activity was evaluated in mouse hotplate test; expressed as licking latency after 45 min of treatment at a dose of 10 ug intracerebroventricularly; assay type: functional; outline: as §3
Mus musculus [7] = assay: Analgesic activity was evaluated in mouse hotplate test; expressed as licking latency after 45 min of treatment at a dose of 25 ug intracerebroventricularly; assay type: functional; outline: as §3
Mus musculus [8] = assay: Analgesic activity was evaluated in mouse hotplate test; expressed as licking latency before treatment at a dose of 10 ug intracerebroventricularly; assay type: functional; outline: as §3
Mus musculus [9] = assay: Analgesic activity was evaluated in mouse hotplate test; expressed as licking latency before treatment at a dose of 25 ug intracerebroventricularly; assay type: functional; outline: as §3
Mus musculus [10] = assay: Analgesic activity was evaluated in mouse hotplate test; expressed as licking latency after 15 min of treatment at a dose of 50 ug intracerebroventricularly; assay type: functional; outline: as §3
Mus musculus [11] = assay: (§5) Analgesic activity was evaluated in mouse hotplate test; expressed as licking latency after 15 min of treatment at a dose of 10 ug intracerebroventricularly; assay type: functional; outline: as §3
Mus musculus [12] = assay: Analgesic activity was evaluated in mouse hotplate test; expressed as licking latency after 30 min of treatment at a dose of 50 ug intracerebroventricularly; assay type: functional; outline: as §3
Mus musculus [13] = assay: Analgesic activity was evaluated in mouse hotplate test; expressed as licking latency after 45 min of treatment at a dose of 50 ug intracerebroventricularly; assay type: functional; outline: as §3
Rattus norvegicus [14] = assay: Antihyperalgesic activity was evaluated in rat (dx) paw pressure test after 30 min at a dose of 50 ug intracerebroventricularly
Rattus norvegicus [15] = assay: Antihyperalgesic activity was evaluated in rat (dx) paw pressure test after 45 min at a dose of 50 ug intracerebroventricularly
Rattus norvegicus [16] = assay: Antihyperalgesic activity was evaluated in rat (dx) paw pressure test after 60 min at a dose of 50 ug intracerebroventricularly
Rattus norvegicus [17] = assay: Antihyperalgesic activity was evaluated in rat (sn) paw pressure test after 30 min at a dose of 50 ug intracerebroventricularly
Rattus norvegicus [18] = assay: Antihyperalgesic activity was evaluated in rat (sn) paw pressure test after 45 min at a dose of 50 ug intracerebroventricularly
Rattus norvegicus [19] = assay: Antihyperalgesic activity was evaluated in rat (sn) paw pressure test after 60 min at a dose of 50 ug intracerebroventricularly
[20] = target: Voltage-dependent N-type calcium channel subunit alpha-1B (Rattus norvegicus) (UniProt Q02294); assay: In vitro antagonism of N-type calcium channels expressed in PC12 cells was determined as the increase in intracellular calcium influx in the presence of 10 uM nifedipine
Chain of Voltage-dependent N-type calcium channel subunit alpha-1B (Rattus norvegicus) (Q02294 whole entry, looked up): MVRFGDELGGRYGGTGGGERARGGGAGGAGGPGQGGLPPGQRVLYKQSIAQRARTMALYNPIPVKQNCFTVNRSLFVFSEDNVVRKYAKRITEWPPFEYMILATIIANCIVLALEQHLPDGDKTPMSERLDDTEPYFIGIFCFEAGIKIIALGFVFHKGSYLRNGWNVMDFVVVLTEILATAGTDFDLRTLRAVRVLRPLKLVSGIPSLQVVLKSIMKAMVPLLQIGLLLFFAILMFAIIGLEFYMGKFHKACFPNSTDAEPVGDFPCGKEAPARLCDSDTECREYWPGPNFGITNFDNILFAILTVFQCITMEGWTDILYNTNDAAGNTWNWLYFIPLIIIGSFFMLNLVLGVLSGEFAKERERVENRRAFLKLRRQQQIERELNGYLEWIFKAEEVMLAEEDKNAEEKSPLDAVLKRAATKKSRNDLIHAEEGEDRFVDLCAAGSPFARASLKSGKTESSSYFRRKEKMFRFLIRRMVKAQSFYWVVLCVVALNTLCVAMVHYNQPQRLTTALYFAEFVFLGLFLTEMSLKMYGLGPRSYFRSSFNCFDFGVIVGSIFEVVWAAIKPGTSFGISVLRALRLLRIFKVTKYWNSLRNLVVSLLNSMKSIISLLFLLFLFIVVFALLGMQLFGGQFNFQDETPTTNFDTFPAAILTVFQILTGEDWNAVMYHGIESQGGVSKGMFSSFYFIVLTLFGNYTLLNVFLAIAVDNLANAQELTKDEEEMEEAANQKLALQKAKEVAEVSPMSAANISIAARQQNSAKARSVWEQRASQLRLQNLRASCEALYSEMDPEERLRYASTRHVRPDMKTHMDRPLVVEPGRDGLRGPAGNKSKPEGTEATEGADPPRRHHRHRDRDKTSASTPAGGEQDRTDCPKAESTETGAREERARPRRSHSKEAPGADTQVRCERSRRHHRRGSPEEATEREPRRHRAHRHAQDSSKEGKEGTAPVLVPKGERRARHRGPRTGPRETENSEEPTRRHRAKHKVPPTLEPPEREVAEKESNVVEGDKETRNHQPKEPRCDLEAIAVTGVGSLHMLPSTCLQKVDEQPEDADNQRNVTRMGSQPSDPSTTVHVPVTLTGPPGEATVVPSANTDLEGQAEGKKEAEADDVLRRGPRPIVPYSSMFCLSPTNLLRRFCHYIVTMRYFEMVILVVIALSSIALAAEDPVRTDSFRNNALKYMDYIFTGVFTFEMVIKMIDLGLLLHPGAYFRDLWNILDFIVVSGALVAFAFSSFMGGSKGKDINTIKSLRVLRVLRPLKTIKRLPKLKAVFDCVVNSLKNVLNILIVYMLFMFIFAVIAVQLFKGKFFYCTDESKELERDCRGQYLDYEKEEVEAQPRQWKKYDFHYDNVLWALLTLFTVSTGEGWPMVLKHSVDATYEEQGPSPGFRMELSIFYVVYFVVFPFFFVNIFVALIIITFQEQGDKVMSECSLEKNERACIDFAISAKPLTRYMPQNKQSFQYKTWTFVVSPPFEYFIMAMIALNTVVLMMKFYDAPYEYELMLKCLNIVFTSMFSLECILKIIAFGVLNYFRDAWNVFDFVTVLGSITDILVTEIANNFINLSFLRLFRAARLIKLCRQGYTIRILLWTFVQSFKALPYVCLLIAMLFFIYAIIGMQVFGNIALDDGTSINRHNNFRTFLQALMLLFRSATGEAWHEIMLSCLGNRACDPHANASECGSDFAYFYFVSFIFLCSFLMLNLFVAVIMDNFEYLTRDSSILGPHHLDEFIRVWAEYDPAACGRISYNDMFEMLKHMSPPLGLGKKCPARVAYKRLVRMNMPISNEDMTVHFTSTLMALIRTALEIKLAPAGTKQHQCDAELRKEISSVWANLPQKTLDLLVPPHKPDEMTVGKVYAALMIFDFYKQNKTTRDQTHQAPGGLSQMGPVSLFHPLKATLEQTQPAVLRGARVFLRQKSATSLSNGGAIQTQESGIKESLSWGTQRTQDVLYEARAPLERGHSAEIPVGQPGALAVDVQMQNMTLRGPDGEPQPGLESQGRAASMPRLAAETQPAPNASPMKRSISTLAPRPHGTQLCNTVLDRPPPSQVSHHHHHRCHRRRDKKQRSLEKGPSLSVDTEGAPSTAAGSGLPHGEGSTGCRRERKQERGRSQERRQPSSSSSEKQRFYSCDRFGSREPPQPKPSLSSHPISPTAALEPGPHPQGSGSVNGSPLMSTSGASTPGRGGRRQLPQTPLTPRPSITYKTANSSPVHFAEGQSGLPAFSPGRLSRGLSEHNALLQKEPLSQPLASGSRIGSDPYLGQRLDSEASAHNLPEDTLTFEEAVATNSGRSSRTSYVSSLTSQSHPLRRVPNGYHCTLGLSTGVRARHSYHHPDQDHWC

Mus musculus [21] = assay: Analgesic activity was evaluated in mouse hotplate test; expressed as licking latency after 15 min of treatment at a dose of 40 ug intracerebroventricularly; assay type: functional; outline: as §3
Mus musculus [22] = assay: Analgesic activity was evaluated in mouse hotplate test; expressed as licking latency after 30 min of treatment at a dose of 40 ug intracerebroventricularly; assay type: functional; outline: as §3
Mus musculus [23] = organism: Mus musculus; assay: Percentage analgesic efficacy when compared to morphine; assay type: functional; set-up: concentration or dose not given beside the values; outline: as §1
Mus musculus [24] = assay: Analgesic activity was evaluated in mouse hotplate test; expressed as licking latency after 45 min of treatment at a dose of 40 ug intracerebroventricularly; assay type: functional; outline: as §3
Rattus norvegicus [25] = assay: Antihyperalgesic activity was evaluated in rat (dx) paw pressure test after 30 min at a dose of 40 ug intracerebroventricularly
Rattus norvegicus [26] = assay: Antihyperalgesic activity was evaluated in rat (dx) paw pressure test after 45 min at a dose of 40 ug intracerebroventricularly
Rattus norvegicus [27] = assay: Antihyperalgesic activity was evaluated in rat (dx) paw pressure test after 60 min at a dose of 40 ug intracerebroventricularly
Rattus norvegicus [28] = assay: Antihyperalgesic activity was evaluated in rat (sn) paw pressure test after 30 min at a dose of 40 ug intracerebroventricularly
Rattus norvegicus [29] = assay: Antihyperalgesic activity was evaluated in rat (sn) paw pressure test after 45 min at a dose of 40 ug intracerebroventricularly
Rattus norvegicus [30] = assay: Antihyperalgesic activity was evaluated in rat (sn) paw pressure test after 60 min at a dose of 40 ug intracerebroventricularly
[31] = target: Voltage-dependent N-type calcium channel subunit alpha-1B (Rattus norvegicus) (UniProt Q02294); assay: In vitro antagonism of N-type calcium channels expressed in PC12 cells was determined as the increase in intracellular calcium influx
Mus musculus [32] = assay: as §5; assay type: functional; remark: listed apart in the source
Outline: (§6)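 Male Swiss albino mice (23-30 g); icv injection under brief anaesthesia, 5 μL into the lateral ventricle, in saline or H2O/DMSO (2:1). Hot plate: latency to licking of fore or hind paws timed with a stopwatch before injection and every 15 min up to 60 min. Pretest scores below 12 or over 18 s rejected; cutoff 45 s.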

Mus musculus [33] = assay: as §2; assay type: functional; outline: as §6; remark: listed apart in the source
Mus musculus [34] = assay: as §4; assay type: functional; outline: as §6; remark: listed apart in the source

Compound: Cl.NC1CCN(C(=O)CCC(c2ccc(F)cc2)c2ccc(F)cc2)CC1
- Efficacy (Mus musculus [1]): 0%
- Efficacy (Mus musculus [2]): 147%
- Activity (Mus musculus [3]): 16.1 s
- Activity (Mus musculus [4]): 23.9 s
- Activity (Mus musculus [5]): 24.6 s
- Activity (Mus musculus [6]): 16.4 s
- Activity (Mus musculus [7]): 20.5 s
- Activity (Mus musculus [8]): 14.3 s
- Activity (Mus musculus [9]): 13.9 s
- Activity (Mus musculus [10]): 34.1 s
- Activity (Mus musculus [11]): 15.7 s
- Activity (Mus musculus [12]): 31.7 s
- Activity (Mus musculus [13]): 29.5 s
- Activity (Rattus norvegicus [14]): 55.1 g
- Activity (Rattus norvegicus [15]): 54.8 g
- Activity (Rattus norvegicus [16]): 59.3 g
- Activity (Rattus norvegicus [17]): 62.3 g
- Activity (Rattus norvegicus [18]): 55.6 g
- Activity (Rattus norvegicus [19]): 54.7 g
- pIC50 [20]: 5.62

Compound: CNC(CC(C)C)C(=O)NC1CCN(C(=O)CCC(c2ccc(F)cc2)c2ccc(F)cc2)CC1.Cl (centres undefined)
- Latency (Mus musculus [21]): 21.5 s
- Latency (Mus musculus [22]): 20.7 s
- Efficacy (Mus musculus [23]): 56%
- Latency (Mus musculus [24]): 15.5 s
- Activity (Rattus norvegicus [25]): 28.1 g
- Activity (Rattus norvegicus [26]): 33.4 g
- Activity (Rattus norvegicus [27]): 30.1 g
- Activity (Rattus norvegicus [28]): 55.7 g
- Activity (Rattus norvegicus [29]): 61.3 g
- Activity (Rattus norvegicus [30]): 66.4 g
- pIC50 [31]: 5.52

Compound: CN1CC[C@]23c4c5ccc(O)c4O[C@H]2[C@@H](O)C=C[C@H]3[C@H]1C5 [MORPHINE]
- Latency (Mus musculus [32]): 28.6 s
- Latency (Mus musculus [33]): 27.7 s
- Latency (Mus musculus [34]): 22.4 s

Source: ChEMBL document CHEMBL1139437, “Design, synthesis, and preliminary pharmacological evaluation of 4-aminopiperidine derivatives as N-type calcium channel blockers active on pain and neuropathic pain” (J Med Chem, 2004)
